Assay results: PMC3700226 (Organic & Biomolecular Chemistry, 2012)

How the values were obtained:
[1] = system: telomeric 3′ G-overhang in HT1080 cells; assay: Non-denaturing hybridization assay of telomeric G-overhang; format: cell-based, human; conditions: HT1080, respective IC50, time course of 12 days
[2] = system: HT1080 cells; assay: β-Galactosidase senescence assay; format: cell-based, human; conditions: HT1080, 8 days of incubation at respective IC50
Summary of the method: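 HT1080 cells were treated 4 d with test compound at its IC50, or untreated, then reseeded at 4000 per chamber-slide well for another 4 d of treatment. Cells were fixed in 2% formaldehyde/0.2% glutaraldehyde for 15 min. They were stained 16 h at 37 °C with 1 mg ml−1 X-gal in pH 6.0 citrate/phosphate buffer containing ferro/ferricyanide for senescence-associated β-galactosidase.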

[3] = system: human telomeric G-quadruplex-forming sequence (H-Telo); assay: FRET-melting assay, H-Telo; format: binding; conditions: 1 µM compound, 200 nM oligonucleotide, 60 mM potassium cacodylate pH 7.4
Summary of the method: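 Dual FAM/TAMRA-labelled H-Telo oligonucleotide was annealed at 400 nM (94 °C for 10 min, then cooled to rt at 0.1 °C min−1). It was mixed with test compound in 60 mM potassium cacodylate, pH 7.4, at 200 nM final oligonucleotide. Fluorescence was read with excitation at 483 nm and emission at 533 nm. Melting-temperature shift was measured in triplicate.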

[4] = system: HT1080 cells; assay: Long-term growth assay; format: cell-based, human; conditions: HT1080, incubated at respective IC50 over 30 days
Summary of the method: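 HT1080 cells were seeded at 300000 per T-25 flask with test compound at its IC50, or untreated. Every 3–4 days cells were split, counted with a haemocytometer and reseeded at 300000. Population doublings were calculated as PD = ln(n1/n2)/ln2 and run in triplicate. Dead cells were counted at each time point by trypan blue exclusion.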

[5] = system: HeLa, HT1080, U2OS and WI-38 cells; assay: Luminescent cell viability assay, panel of four human cell lines; format: cell-based; conditions: 3 days of exposure; concentrations up to 40 µM
[6] = system: HT1080 cells; assay: Luminescent cell viability assay; format: cell-based, human; conditions: ratio of 72 h IC50 values, WI-38 = 1.0
Summary of the method: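 HeLa, HT1080, U2OS and WI-38 cells were grown in DMEM with 10% FCS. Cells were plated at 4000 per well and left 24 h, then serially diluted test compound (0–40 μM) was added. Viability was read by CellTiter-Glo luminescence after 72 h, 20 min after reagent addition at rt, in triplicate. IC50 values were determined separately for HT1080 and for WI-38.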

O=C(Nc1cc(OCCN2CCCC2)c2ccccc2n1)c1cc(Cl)cc(C(=O)Nc2cc(OCCN3CCCC3)c3ccccc3n2)n1 [Compound 17]
Kinetics of G-overhang degradation (in words) [1]: most potent to induce an early effect | Senescent cells (β-galactosidase staining) [2]: presence of senescent cells

NCCOc1cc(NC(=O)c2cc(OCc3ccc(F)cc3)cc(C(=O)Nc3cc(OCCN)c4ccccc4n3)n2)nc2ccccc12 [Compound 20]
FRET ΔTm, H-Telo [3]: 8.8 K | Exposure time after which flattening of the population doubling curve started [4]: 19 days

O=C(Nc1cc(OCCN2CCCC2)c2ccccc2n1)c1cc(OCc2ccc(F)cc2)cc(C(=O)Nc2cc(OCCN3CCCC3)c3ccccc3n2)n1 [Compound 21]
FRET ΔTm, H-Telo [3]: 4.3 K

COc1cc(C(=O)Nc2cc(OC)c3ccccc3n2)nc(C(=O)Nc2cc(OC)c3ccccc3n2)c1 [Compound 14]
Growth inhibition against the panel of cell lines (in words) [5]: did not exhibit growth inhibitory properties

O=C(Nc1cc(OCCN2CCCC2)c2ccccc2n1)c1cc(OCCN2CCCC2)cc(C(=O)Nc2cc(OCCN3CCCC3)c3ccccc3n2)n1 [Compound 10]
Kinetics of G-overhang degradation (in words) [1]: most potent to induce an early effect | Senescent cells (β-galactosidase staining) [2]: presence of senescent cells

NCCOc1cc(C(=O)Nc2cc(OCCN)c3ccccc3n2)nc(C(=O)Nc2cc(OCCN)c3ccccc3n2)c1 [Compound 1, pyridostatin]
Selectivity ratio HT1080 over WI-38 [6]: 18.5

NCCOc1cc(C(=O)Nc2cc(OCCN3CCCC3)c3ccccc3n2)nc(C(=O)Nc2cc(OCCN3CCCC3)c3ccccc3n2)c1 [Compound 9]
Senescent cells (β-galactosidase staining) [2]: presence of senescent cells
